Measured values of several laboratories.
Protocols differ between the studies behind these lines.
Target: Beta-1 adrenergic receptor (ADRB1, Homo sapiens, UniProt P08588)
Tested at: 10 µM

Structure (SMILES) | assay | inhibition [%]
N#Cc1cc(Cn2c(N3CCCC3)nc3ccccc32)ccc1F | ligand displacement | -9.19
CCN(Cc1ccccc1C(F)(F)F)C(=O)C1CCN(S(=O)(=O)c2ccc3[nH]ncc3c2)CC1 | ligand displacement, radioligand | 3
CCN(CC)c1ccc(C2Nc3ccc(C(=O)c4ccccc4)cc3NC3=C2C(=O)CC(C)(C)C3)cc1 (centres unmarked) | ligand displacement, radioligand | -1
Ic1cccc2cnccc12 | ligand displacement, radioligand | 2
O=C1N=C(N2CCCCN2)S/C1=C\c1ccc(F)cc1O | ligand displacement, radioligand | < 10
Oc1cccc(Nc2nc(-c3ccc(F)cc3F)cs2)c1 | cell-free assay | -36.5
NS(=O)(=O)c1cc(NC(=O)C2(c3ccccc3Cl)CC2)ccc1Oc1cccc(Cl)c1 | cell-free assay | -3.09
CCCNc1nc2ccccc2n1Cc1ccc(Cl)cc1 | ligand displacement | 19.5
C[C@H](c1ccc(F)cc1)N(Cc1ccc(Cl)c(C(=O)O)c1)C(=O)c1cnc2ccccc2c1 | cell-free assay | -0.35
O=C(Nc1ccc(S(=O)(=O)N2CCC(Cl)CC2)cc1)c1ccc([N+](=O)[O-])o1 | ligand displacement, radioligand | 1
O=C(c1ccc(F)cc1)N(Cc1ccccc1)C1CCCCC1 | cell-free assay | 4
